Test results as given in ChEMBL document CHEMBL1135333, “Long-chain aminoalcohol and diamine derivatives induce apoptosis through a caspase-3 dependent pathway” (Bioorg Med Chem Lett, 2002).

What was measured:
Jurkat [1] = assay: Inhibitory concentration required for 50% apoptosis induction was evaluated using jurkat cells (T-lymphoma cells); assay type: functional, cell-based; conditions: Homo sapiens
Procedure, shortened: (§1)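 Jurkat T-lymphoma cells exposed 24 h to rising concentrations (0.1–100 μM). Ethanol-fixed cells then RNase-digested and stained with propidium iodide. Flow-cytometric cell-cycle analysis scored the hypodiploid (sub-G0/G1) fraction as apoptotic cells with fragmented DNA. IC50 taken from these concentration–response series.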

Jurkat [2] = assay: Inhibitory concentration required for 50% apoptosis induction was evaluated using jurkat cells (T-lymphoma cells); NA means not active.; assay type: functional, cell-based, Homo sapiens; procedure, shortened: as §1

Row | IC50 (Jurkat [1]) | IC50 (Jurkat [2]) | Structure (SMILES)
1 | 28 µM |  | CCCCCCCCCCCCCCC(CO)NC(=O)OC(C)(C)C (stereo not given)
2 | > 60 µM |  | CCCCCCCCCCCCCCC(CN(CC(=O)OCC)CC(=O)OCC)NC(=O)OC(C)(C)C (stereo not given)
3 | 32 µM |  | CCCCCCCCCCCCCCC(N)CN(CC(=O)OCC)CC(=O)OCC (stereo not given)
4 | 6 µM |  | CCCCCCCCCCCCCCC(CNCC)NC(=O)OC(C)(C)C (stereo not given)
5 |  | Not Active | CCCCCCCCCCCCCCC(=O)NC(CCCCCCCCCCCCCC)COC(=O)CCCCCC (stereo not given)
6 | 7 µM |  | CCCCCCCCCCCCCCC(N)CO (stereo not given)
7 | 3 µM |  | CCCCCCCCCCCCCCC(N)COCc1ccccc1 (stereo not given)
8 | 20 µM |  | CCCCCCCCCCCCCCC(COCc1ccccc1)N(CC)CC (stereo not given)
9 | 6 µM |  | CCCCCCCCCCCCCCC(O)CNC1CCCCC1 (stereo not given)
10 | 6 µM |  | CCCCCCCCCCCCCCC(CN)NC(=O)OC(C)(C)C (stereo not given)
11 | 31 µM |  | CCCCCCCCCCCCCCC(N)CNCC(=O)O (stereo not given)
12 | 55 µM |  | CCCCCCCCCCCCCCC(N)CNCCCCC(=O)O (stereo not given)
13 | > 50 µM |  | CCCCCCCCCCCCCCC(COCc1ccccc1)NC(=O)CCCC(=O)O (stereo not given)
14 |  | Not Active | CCCCCCCCCCCCCCC(N)CNCC(=O)OCC (stereo not given)
15 | 6 µM |  | CCCCCCCCCCCCCCC(COCc1ccccc1)NCC (stereo not given)

Further lines, the molecule ahead of its results:

Row | Structure (SMILES) | IC50 (Jurkat [1]) | IC50 (Jurkat [2])
16 | CCCCCCCCCCCCCCC(CN(CC)CC)NC(=O)OC(C)(C)C (stereo not given) | 21 µM | 
17 | CCCCCCCCCCCCCCC(N)CN (stereo not given) | 55 µM | 
18 | CCCCCCCCCCCCCCC(CNCC(=O)OCC)NC(=O)OC(C)(C)C (stereo not given) | 28 µM | 
19 | CCCCCCCCCCCCCCC(CNCCCCC(=O)O)NC(=O)OC(C)(C)C (stereo not given) | 18 µM | 
20 | CCCCCCCCCCCCCCC(COCc1ccccc1)NC(=O)CCC(=O)O (stereo not given) | 30 µM | 
21 | CCCCCCCCCCCCCCC(CO)NCCCCCC (stereo not given) | 6 µM | 
22 | CCCCCCCCCCCCCCC(CO)N(CC)CC (stereo not given) | 1 µM | 
23 | CCCCCCCCCCCCCCC(=O)NC(CCCCCCCCCCCCCC)COC(=O)CCCCCCCCCCCCCC (stereo not given) |  | Not Active
24 | CCCCCCCCCCCCCCC(CN(CC)CC)NCCCCC(=O)O (stereo not given) |  | Not Active
25 | CCCCCCCCCCCCCCC(COCc1ccccc1)NCC(=O)O (stereo not given) | 3 µM | 
26 | CCCCCCCCCCCCCCC(O)CNCc1ccccc1 (stereo not given) | 27 µM | 
27 | CCCCCCCCCCCCCCC(COC(=O)CCCCCC)NC(=O)CCCCCC (stereo not given) |  | Not Active
28 | CCCCCCCCCCCCCCC(N)CN(CC)CC (stereo not given) | 7 µM | 
29 | CCCCCCCCCCCCCCC(CO)NCC (stereo not given) | 6 µM | 
30 | CCCCCCCCCCCCCCC(CO)NC(=O)CCCC(=O)O (stereo not given) | 24 µM | 
